Scp1 inh: blocks human Scp-1 phosphatase activity; inhibition, % at 20 µM; Recombinant Scp1, phosphopeptide, malachite green phosphate absorbance; AID 493091; 340,000 tested, 0.88% active;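 active = inhibition above about 50% at 20 µM, limit read from the data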;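 note: plate controls were DMSO wells with enzyme for no effect and wells lacking enzyme for full effect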
Target sequence (Q9GZU7 76-261 limits assumed): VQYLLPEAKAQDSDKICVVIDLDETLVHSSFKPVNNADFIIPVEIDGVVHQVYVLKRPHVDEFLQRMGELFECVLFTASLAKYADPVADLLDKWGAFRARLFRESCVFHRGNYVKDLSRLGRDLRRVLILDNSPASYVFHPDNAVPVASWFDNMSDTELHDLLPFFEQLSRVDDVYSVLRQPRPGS
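Times: enzyme reaction 45 min at room temperature, colour 5 min, stabilisation 30 min. Material: SCP-1 catalytic fragment, aa 76-261. Medium: Acidic Tris acetate buffer with magnesium and detergent. Signal: colorimetric free-phosphate detection, absorbance 630 nm. Read-out basis: % inhibition of SCP-1 phosphate liberation. Reagent: Phosphorylated 17-residue peptide substrate.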
DNMT1 block: inhibitors of human DNMT1 | inhibition (reported as % activation of signal), % at 10 µM | 360,000 tested, 0.83% active | DNMT1 molecular beacon, Hinp1I cleavage, fluorescence; in the data active = inhibition above about 50%
LMPTP inh: blocks human LMPTP phosphatase. recombinant LMPTP-A, OMFP fluorogenic substrate, fluorescence intensity. inhibition, % at 20 µM. 360,000 tested, 0.22% active. AID 651560;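 active = compounds that cut the enzyme signal by at least half of the control window in the single-dose screen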;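 note: plate controls were DMSO wells with enzyme plus substrate for no effect and substrate without enzyme for full effect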
Target sequence (P24666 whole entry, looked up): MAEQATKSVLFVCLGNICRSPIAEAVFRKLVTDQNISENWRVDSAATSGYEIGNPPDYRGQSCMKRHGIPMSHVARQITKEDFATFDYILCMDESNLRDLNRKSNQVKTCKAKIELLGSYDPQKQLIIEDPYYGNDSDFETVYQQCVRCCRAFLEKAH
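Assay system: LMPTP-A enzyme. Input: 0.625 nM LMPTP-A final. Probe or stimulus: 400 µM OMFP. Compound dosing: single 20 µM dose. Schedule: 50 min dark incubation at room temperature. Detection: fluorescence intensity of OMFP turnover product. Read-out: percent inhibition versus substrate-only and uninhibited controls. Benchmarks: no-enzyme low control, uninhibited high control.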
NadD inh: blocks S. aureus nicotinate mononucleotide adenylyltransferase; purified NadD enzyme, colorimetric absorbance read-out; inhibition, % at 20 µM; 360,000 tested, 0.78% active; in the data active = inhibition above about 26%
SUMO1 PPI mod: SUMO1-SIM interaction modulation; 360,000 tested, 0.33% active; P63165; AID 602429; inhibition, % at 20 µM; SUMO1 binding to a labelled peptide, TR-FRET, 1 h; in the data active = inhibition above about 37%
Target sequence (P63165 whole entry, looked up): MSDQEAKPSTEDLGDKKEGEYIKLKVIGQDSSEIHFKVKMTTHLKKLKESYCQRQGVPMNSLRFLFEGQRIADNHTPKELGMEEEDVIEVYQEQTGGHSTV
STEP inh: blocks human striatal-enriched tyrosine phosphatase | P54829 | recombinant STEP, OMFP fluorogenic substrate, fluorescence | inhibition, % at 20 µM | 360,000 tested, 0.25% active;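 active = inhibition at 20 µM, scaled per plate between control wells, above about 37%, limit read from the data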;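 note: 0% = DMSO with enzyme and substrate and 100% = substrate only without enzyme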
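Assay system: isolated STEP enzyme / Timing: 20 min at room temperature, dark / Doses: 20 µM, 1% DMSO / Technique: fluorescence intensity, excitation 480 nm, emission 540 nm / Reagent: fluorogenic phosphatase substrate OMFP at 25 µM final / Measure: percent inhibition scaled to no-enzyme and uninhibited-enzyme controls, plate-pattern corrected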
NadD inh conf: confirmation of Staphylococcus aureus NadD inhibitors | shares compounds with NadD inh | purified S. aureus NadD, colorimetric enzyme assay | inhibition, % at 20 µM | 2,000 tested, 13% active | AID 624309; in the data active = inhibition mostly above about 42%, no sharp cut-off; inactive = mostly below about 42%
Starred values were filed as active, the others as inactive; nt = no result shown. The list is not random: actives were taken first. Their share in the collection is about 2.4%.

SMILES	Scp1 inh	DNMT1 block	LMPTP inh	NadD inh	SUMO1 PPI mod	STEP inh	NadD inh conf
COc1ccc(C(C(=O)NCc2ccccc2)N(C(=O)c2snc(C(N)=O)c2N)c2ccccc2OC)cc1 (stereo unspecified)	-1	-4	3	8	-3	0	nt
O=c1[nH]c(CN2CCN(c3ccc(O)cc3)CC2)nc2scc(-c3ccc(Cl)cc3)c12	2	-16	4	37*	4	6	23
Cc1ccccc1NC(=O)c1ccc(NS(=O)(=O)c2cc(C(C)(C)C)cc(C)c2C)cc1	-14	-17	4	41*	-4	-3	26
CCC(=O)Nc1cccc(C2=NOC3(C2)C[C@@H](C(N)=O)N(C(=O)c2ccccc2C(=O)c2ccccc2)C3)c1 (stereo partly specified)	0	-4	0	8	1	0	nt
CC1Cc2ccccc2N1CC(=O)NC(=O)NCc1ccco1 (stereo unspecified)	-2	-17	1	32*	2	2	31
O=C1NC[C@@H](CCCCN2C[C@H](Cc3ccc(O)cc3)N(CCC3CCCCC3)C(=O)C2=O)N(CC2CCCCC2)C1=O	nt	nt	1	44*	7	nt	47*
COC(=O)c1c(NC(=O)C2SC(=NC3CCCCC3)C(C(N)=O)=C2N)sc2c1CCCC2 (stereo unspecified)	-7	-27	5	38*	-1	-1	7
Cc1ccccc1CSCC(=O)c1c(N)n(C)c(=O)n(C)c1=O	0	2	0	1	3	-6	nt
Nc1ccc(-c2nc3ccc(N)cc3[nH]2)cc1	-11	-18	27	66*	11	-4	23
COc1ccccc1N1CCN(c2ncc(C(=O)N3CCN(c4cccc(Cl)c4)CC3)c3ccccc23)CC1	-1	-8	6	34*	24	1	2
COc1ccc(/C=C2\SC(=O)N(CCC(=O)Nc3ccc(S(=O)(=O)Nc4nccs4)cc3)C2=O)cc1	-6	-4	6	76*	-2	1	60*
O=C(N/N=C/c1c(Nc2cccc(C(F)(F)F)c2)nc2ccccn2c1=O)c1ccccc1[N+](=O)[O-]	-5	4	-2	32*	-7	-3	5
COc1ccc(CCN(C)C(=O)c2ccc(S(=O)(=O)Nc3ccccc3C)cc2)cc1OC	-8	nt	nt	nt	nt	nt	nt
O=C(NCCCN1CCCC1=O)Nc1ccccc1Cl	-10	3	0	-6	-5	1	nt
Cc1cc(C)cc(NC(=O)c2cc(Cl)sc2Cl)c1	-12	0	2	-4	0	4	nt
Cc1ccc(C(=O)N2CCN(C3c4cccc5cccc(c45)C3NS(=O)(=O)c3ccccc3)CC2)cc1 (stereo unspecified)	6	-10	3	36*	-6	3	19
CCc1ccc(NC(=O)CS(=O)CC(=O)NC(C)CCc2ccco2)cc1 (stereo unspecified)	-10	1	1	6	1	-3	nt
O=c1c2sc3nc(N4CCOCC4)c4c(c3c2ncn1C(c1ccccc1)c1ccccc1)CCCC4	3	3	1	32*	-31	-2	1
COc1ccc(-c2nn(-c3ccccc3)cc2/C=N/NS(=O)(=O)c2ccccc2)cc1	-11	-10	5	3	-4	-2	nt
CN(C)C(=O)CSc1nnc(C23CC4CC(CC(C4)C2)C3)o1	-6	2	-2	-3	-1	2	nt
Cc1ccc(C)c(N2CCN(S(=O)(=O)c3ccc4[nH]c(=O)c(=O)[nH]c4c3)CC2)c1	0	1	0	32*	-1	0	54*
CCCn1c(C(C)Nc2nc(-c3ccc(Cl)c([N+](=O)[O-])c3)cs2)nc2cc(Cl)c(N3CCCCC3)cc21 (stereo unspecified)	6	-15	2	33*	5	1	5
CC(C)C(=O)N1N=C2CCCCC2C1(O)C(F)(F)F (stereo unspecified)	2	11	0	-1	1	1	nt
N=C1SC(c2ccccc2)C(=O)N1c1ncc(Cc2ccccc2Cl)s1 (stereo unspecified)	-6	33	0	50*	3	1	50*
COc1cccc(/C=C2/Sc3ccc(C(=O)NCCN4CCCC4)cc3NC2=O)c1	-7	-16	-7	-9	-106	2	nt
SMILES	Scp1 inh	DNMT1 block	LMPTP inh	NadD inh	SUMO1 PPI mod	STEP inh	NadD inh conf
O=c1cc(-c2ccc(O)cc2)oc2ccc3ccccc3c12	23	9	9	5	8	1	nt
c1cnc2ccc3c(c2c1)COCO3	7	-1	16	-1	2	-1	nt
O=C(NC(=S)Nc1cccc(S(=O)(=O)NC2=NCCC2)c1)c1cc(-c2ccco2)nc2ccccc12	-6	11	15	41*	22	5	52*
CS(=O)(=O)N1CCC(C(=O)Nc2ccc(Cl)cc2)CC1	-6	3	-1	-1	3	0	nt
C=CCn1c(=O)c2c(nc3n2CCS3)n(C)c1=O	-3	3	0	2	-1	0	nt
CC1Cc2ccccc2N1Cc1cc(=O)n2ccsc2n1 (stereo unspecified)	-10	-13	9	28*	-1	-2	11
COc1ccc(/C=C2/SC(=O)N(CCC(=O)Nc3ccc(S(=O)(=O)Nc4nccs4)cc3)C2=O)cc1	-4	-2	4	69*	-5	1	49*
Cc1cc(N2CCN(C(C(=O)NC3CCCC3)c3ccc(F)cc3)CC2)c2ccccc2n1 (stereo unspecified)	nt	nt	45	nt	-1	nt	nt
COc1ccc(NC(=O)c2cc3ccccc3cc2OC)cc1	-14	-16	1	-3	-9	-1	nt
Cc1cc(C)nc(NC(=NCCc2c[nH]c3ccccc23)NC(=O)Nc2cccc([N+](=O)[O-])c2)n1	1	6	3	49*	3	3	8
Nc1ccccc1Sc1nc2ccccc2[nH]1	13	-14	0	34*	-2	-3	34
CCOc1cc(/C=N/NC(=O)c2ccc(-c3csc(Nc4ccc(C)cc4)n3)cc2)ccc1OCC(=O)O	66*	78*	92*	53*	19	84*	27

Screens as filed in PubChem.
